# From ChEMBL document CHEMBL4052623, “Synthesis and antiproteasomal activity of novel O-benzyl salicylamide-based inhibitors built from leucine and phenylalanine” (Eur J Med Chem, 2017)
# Key:
# K562 = assay: Antiproliferative activity against human K562 cells after 72 hrs by calcein AM staining based fluorescence assay; format: functional; conditions: K562, 72 h
# How it was run: (§1)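 Cells treated with three-fold compound dilutions in triplicate for 72 h. Calcein AM added afterwards and live-cell fluorescence read at 485/538 nm (ex/em). GI50, the concentration lethal to 50% of tumour cells, calculated from dose-response curves.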
# U-266 = assay: Antiproliferative activity against human U266 cells after 72 hrs by calcein AM staining based fluorescence assay; format: functional; conditions: U-266, 72 h; how it was run: as §1
# CCRF-CEM = assay: Antiproliferative activity against human CEM cells after 72 hrs by calcein AM staining based fluorescence assay; format: functional; how it was run: as §1
# [1] = molecular target: Proteasome Macropain subunit (Homo sapiens) (UniProt P49721); assay: Inhibition of trypsin like activity of 26S proteasome beta 2 subunit in human U266 cells assessed as residual activity using […] as substrate at 10 uM preincubated for 1 hr followed by substrate addition and measured after 4 hrs by fluorescence assay relative to control; format: cell-based
# Proteasome Macropain subunit (Homo sapiens), sequence (P49721 whole entry): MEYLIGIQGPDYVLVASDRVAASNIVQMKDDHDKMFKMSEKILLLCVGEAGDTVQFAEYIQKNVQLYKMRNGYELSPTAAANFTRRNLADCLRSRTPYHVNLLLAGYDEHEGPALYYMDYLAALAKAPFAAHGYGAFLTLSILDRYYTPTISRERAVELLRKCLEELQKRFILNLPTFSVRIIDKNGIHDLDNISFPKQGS
# [2] = molecular target: T1, Proteasome Macropain subunit MB1 (Homo sapiens, UniProt P28074); assay: Inhibition of chymotrypsin-like activity of 26S proteasome beta 5 subunit in human U266 cells using Suc-LLVY-aminoluciferin as substrate after 1 hr by Proteosome-Glo luminescence assay; format: cell-based
# T1 sequence (P28074 whole entry): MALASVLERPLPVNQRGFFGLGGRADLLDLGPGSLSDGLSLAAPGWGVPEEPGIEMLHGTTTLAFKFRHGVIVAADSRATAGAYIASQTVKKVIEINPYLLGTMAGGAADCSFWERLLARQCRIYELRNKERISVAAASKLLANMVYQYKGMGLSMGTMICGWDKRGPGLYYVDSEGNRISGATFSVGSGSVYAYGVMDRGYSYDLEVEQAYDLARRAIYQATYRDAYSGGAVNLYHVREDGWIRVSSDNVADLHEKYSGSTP
# How it was run: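 U266 multiple myeloma cells plated at 20,000 cells/well and exposed to varying compound concentrations for 1 h at 37 °C, in duplicate. 26S proteasome activity measured immediately as luciferase-coupled hydrolysis of the β5 substrate Suc-LLVY-aminoluciferin (Proteasome-Glo), read by luminescence. Activity normalised to untreated cells; IC50 derived from dose-response curves.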
# [3] = molecular target: T2, Proteasome Macropain subunit MB1 (Homo sapiens) (UniProt P28074); assay: Inhibition of chymotrypsin like activity of 26S proteasome beta 5 subunit in human U266 cells assessed as residual activity using N-Suc-LLVY-AMC as substrate at 10 uM preincubated for 1 hr followed by substrate addition and measured after 4 hrs by fluorescence assay relative to control; format: cell-based
# T2 sequence (whole entry): T1 sequence (P28074 whole entry)
# [4] = molecular target: T3, Proteasome component C5 (Homo sapiens) (UniProt P20618); assay: Inhibition of caspase like activity of 26S proteasome beta 1 subunit in human U266 cells assessed as residual activity using […] as substrate at 10 uM preincubated for 1 hr followed by substrate addition and measured after 4 hrs by fluorescence assay relative to control; format: cell-based
# T3 sequence (whole entry): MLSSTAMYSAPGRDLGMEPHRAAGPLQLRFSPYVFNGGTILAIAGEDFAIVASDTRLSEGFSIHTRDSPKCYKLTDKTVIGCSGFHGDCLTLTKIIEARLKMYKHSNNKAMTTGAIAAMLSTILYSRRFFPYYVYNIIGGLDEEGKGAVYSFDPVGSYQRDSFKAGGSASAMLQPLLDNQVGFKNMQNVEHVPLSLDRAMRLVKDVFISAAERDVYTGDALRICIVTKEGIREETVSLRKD
SMILES,GI50 (K562) [µM],GI50 (U-266) [µM],GI50 (CCRF-CEM) [µM],Activity [1] [%],IC50 [2] [µM],Activity [3] [%],Activity [4] [%]
CON(C)C(=O)[C@H](Cc1ccccc1)NC(=O)c1cc(Cl)ccc1OCc1ccccc1,50.9,92.3,65.2,,,,
CON(C)C(=O)[C@H](Cc1ccccc1)NC(=O)[C@H](CC(C)C)NC(=O)[C@H](CC(C)C)NC(=O)c1cc(Cl)ccc1OCc1ccccc1,44.2,47.2,15.1,,,,
CON(C)C(=O)[C@H](CC(C)C)NC(=O)[C@H](Cc1ccccc1)NC(=O)[C@H](CC(C)C)NC(=O)c1cc(Cl)ccc1OCc1ccccc1,16.4,48.6,19,,,,
CON(C)C(=O)[C@@H](CC(C)C)NC(=O)[C@H](Cc1ccccc1)NC(=O)c1cc(Cl)ccc1OCc1ccccc1,25.8,67.4,32.2,,,,
COC(=O)[C@@H](CC(C)C)NC(=O)[C@H](Cc1ccccc1)NC(=O)[C@H](CC(C)C)NC(=O)c1cc(Cl)ccc1OCc1ccccc1,> 100,88.5,68.2,,,,
CON(C)C(=O)[C@H](Cc1ccccc1)NC(=O)[C@H](CC(C)C)NC(=O)c1cc(Cl)ccc1O,93.6,79.2,48.2,,,,
CON(C)C(=O)[C@H](CC(C)C)NC(=O)[C@H](CC(C)C)NC(=O)c1cc(Cl)ccc1O,98.1,69,63,,,,
CON(C)C(=O)[C@H](CC(C)C)NC(=O)[C@H](Cc1ccccc1)NC(=O)c1cc(Cl)ccc1O,90.9,71.6,64.1,,,,
CON(C)C(=O)[C@H](Cc1ccccc1)NC(=O)[C@H](Cc1ccccc1)NC(=O)[C@H](CC(C)C)NC(=O)c1cc(Cl)ccc1O,22.2,23.1,16.3,,,,
O=C[C@H](Cc1ccccc1)NC(=O)[C@H](Cc1ccccc1)NC(=O)c1cc(Cl)ccc1OCc1ccccc1,27.1,21.7,15.5,78.4,> 1,97.3,71.5
CON(C)C(=O)[C@H](Cc1ccccc1)NC(=O)c1cc(Cl)ccc1O,99.1,72.4,55.5,,,,
CC(C)CC(C=O)NC(=O)[C@H](CC(C)C)NC(=O)c1cc(Cl)ccc1OCc1ccccc1 (some centres undefined),21,37,16.3,88.1,> 1,84.3,35.3
CON(C)C(=O)[C@H](CC(C)C)NC(=O)[C@H](Cc1ccccc1)NC(=O)[C@H](CC(C)C)NC(=O)c1cc(Cl)ccc1O,30.9,32.8,17.2,,,,
COC(=O)[C@@H](CC(C)C)NC(=O)[C@H](CC(C)C)NC(=O)[C@H](CC(C)C)NC(=O)c1cc(Cl)ccc1OCc1ccccc1,> 100,82,51,,,,
CON(C)C(=O)[C@H](Cc1ccccc1)NC(=O)[C@H](Cc1ccccc1)NC(=O)c1cc(Cl)ccc1OCc1ccccc1,29.6,72.1,28.6,,,,
CON(C)C(=O)[C@H](CC(C)C)NC(=O)c1cc(Cl)ccc1OCc1ccccc1,42.7,54.1,45.2,,,,
COC(=O)[C@H](CC(C)C)NC(=O)[C@H](Cc1ccccc1)NC(=O)[C@H](CC(C)C)NC(=O)c1cc(Cl)ccc1OCc1ccccc1,58.5,83.7,48.5,,,,
CC(C)C[C@H](NC(=O)c1cc(Cl)ccc1O)C(=O)N[C@@H](Cc1ccccc1)C(=O)N[C@H](CO)Cc1ccccc1,27.3,18.9,10.8,,,,
CC(C)C[C@@H](CO)NC(=O)[C@H](Cc1ccccc1)NC(=O)[C@H](CC(C)C)NC(=O)c1cc(Cl)ccc1O,22.4,11.8,8.45,,,,

SMILES,GI50 (K562) [µM],GI50 (U-266) [µM],GI50 (CCRF-CEM) [µM],Activity [1] [%],IC50 [2] [µM],Activity [3] [%],Activity [4] [%]
CC(C)C[C@@H](C=O)NC(=O)[C@H](CC(C)C)NC(=O)[C@H](CC(C)C)NC(=O)c1cc(Cl)ccc1OCc1ccccc1,0.76,0.2,0.41,54.2,0.057,11.8,34.6
CON(C)C(=O)[C@H](CC(C)C)NC(=O)[C@H](CC(C)C)NC(=O)c1cc(Cl)ccc1OCc1ccccc1,33.2,35.2,22.2,,,,
CON(C)C(=O)[C@H](CC(C)C)NC(=O)c1cc(Cl)ccc1O,> 100,> 100,58.6,,,,
O=C[C@H](Cc1ccccc1)NC(=O)c1cc(Cl)ccc1OCc1ccccc1,33.3,63.8,17.7,70.2,> 1,70.8,53
CON(C)C(=O)[C@@H](CC(C)C)NC(=O)[C@H](Cc1ccccc1)NC(=O)[C@H](CC(C)C)NC(=O)c1cc(Cl)ccc1OCc1ccccc1,28.9,22.6,17.6,,,,
CON(C)C(=O)C(Cc1ccccc1)NC(=O)[C@H](Cc1ccccc1)NC(=O)c1cc(Cl)ccc1O (some centres undefined),79.5,68.7,54.2,,,,
CON(C)C(=O)[C@H](Cc1ccccc1)NC(=O)[C@H](Cc1ccccc1)NC(=O)[C@H](CC(C)C)NC(=O)c1cc(Cl)ccc1OCc1ccccc1,34.7,56.3,35.7,,,,
CON(C)C(=O)[C@H](Cc1ccccc1)NC(=O)[C@H](CC(C)C)NC(=O)c1cc(Cl)ccc1OCc1ccccc1,22.5,81.9,19.5,,,,
CON(C)C(=O)[C@@H](CC(C)C)NC(=O)[C@H](CC(C)C)NC(=O)[C@H](CC(C)C)NC(=O)c1cc(Cl)ccc1OCc1ccccc1,34,23.7,11.5,,,,
COC(=O)[C@H](Cc1ccccc1)NC(=O)[C@H](Cc1ccccc1)NC(=O)[C@H](CC(C)C)NC(=O)c1cc(Cl)ccc1OCc1ccccc1,72,82.1,48,,,,
COC(=O)[C@H](Cc1ccccc1)NC(=O)[C@H](CC(C)C)NC(=O)[C@H](CC(C)C)NC(=O)c1cc(Cl)ccc1OCc1ccccc1,70.3,72.2,31.4,,,,
CC(C)C[C@H](NC(=O)c1cc(Cl)ccc1OCc1ccccc1)C(=O)N[C@@H](Cc1ccccc1)C(=O)N[C@@H](C=O)CC(C)C,0.73,0.21,0.4,> 100,0.075,20.7,19.7
CC(C)C[C@H](NC(=O)c1cc(Cl)ccc1OCc1ccccc1)C(=O)N[C@@H](CC(C)C)C(=O)N[C@@H](C=O)CC(C)C,0.98,0.38,0.58,74.3,0.182,18,35.5
CC(C)CC(C=O)NC(=O)[C@H](Cc1ccccc1)NC(=O)c1cc(Cl)ccc1OCc1ccccc1 (some centres undefined),17.3,17.7,15.1,92,> 1,95,39.9
CC(C)C[C@H](NC(=O)c1cc(Cl)ccc1O)C(=O)N[C@H](C=O)Cc1ccccc1,57.9,64.9,27.7,81,> 1,> 100,> 100
COC(=O)[C@H](CC(C)C)NC(=O)[C@H](CC(C)C)NC(=O)[C@H](CC(C)C)NC(=O)c1cc(Cl)ccc1OCc1ccccc1,87.5,84.9,48.4,,,,
CC(C)C[C@@H](C=O)NC(=O)c1cc(Cl)ccc1OCc1ccccc1,23.6,55.8,24.3,57.5,> 1,68.8,68.2
CON(C)C(=O)[C@H](CC(C)C)NC(=O)[C@H](CC(C)C)NC(=O)[C@H](CC(C)C)NC(=O)c1cc(Cl)ccc1OCc1ccccc1,55.6,55.2,30.6,,,,
CC(C)C[C@H](NC(=O)c1cc(Cl)ccc1OCc1ccccc1)C(=O)N[C@H](C=O)Cc1ccccc1,16.3,14.8,11,85.9,> 1,85.2,67.8
